# Source: PubChem (several laboratories)
# Rows were chosen to be rich in hits. Some 2.9% of all compounds tested hit in one or more screens of this group.
# M18AAP inhibitor = blocks P. falciparum M18 aspartyl aminopeptidase; 1.2% of 290,000 active; recombinant PfM18AAP, H-Glu-NHMec fluorogenic cleavage; inhibition, % at 7.35 µM;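 active means inhibition above the campaign mean inhibition over all tested compounds plus 3 SD, cut at about 28% in these data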;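 further: 0% = plate median of test compound wells and 100% = 2 mM ZnCl2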
# EBNA-1 inh = blocks EBNA-1 binding to DNA; inhibition, % at 14.8 µM; 0.34% of 300,000 active; AID 1950; EBNA-1 DNA binding, fluorescence polarization; in the data active means inhibition above about 28%
# Apaf-1 inh = human Apaf-1 inhibition; inhibition, % at 20 µM; reconstituted apoptosome caspase-3 activity, DEVD-Rh110 fluorescence; O14727; 0.71% of 330,000 active; active means inhibition of at least 40% at 20 µM;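 further: plate controls were DMSO wells for no effect and DEVD-CHO caspase inhibitor wells for full effect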
#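 Material: reconstituted apoptosome with Apaf-1, cytochrome c, caspase-9, procaspase-3, dATP; medium: pH 7.5 Hepes buffer with CHAPS, BSA, DTT; also added: cytochrome c and DEVD-Rh110 substrate; timing: 30 min plus 50 min, RT; signal: Rh110 fluorescence intensity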
# ZTA counter = counter-screen for EBNA-1 inhibitors: inhibitors of Epstein-Barr virus ZTA. 0.15% of 320,000 active. ZTA-DNA binding, fluorescence polarization. AID 2234. P03206. inhibition, % at 11 µM; in the data active means inhibition above about 33%
# PfGluPho inh = PfG6PD (Plasmodium falciparum) enzyme inhibition. PfGluPho enzyme, NADPH resazurin-diaphorase fluorescence. inhibition, % at 20 µM. 0.78% of 350,000 active. AID 504690;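 active means inhibition reaching at least a set limit at 20 µM in the primary screen, cut at about 59% in these data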;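 further: 0% = DMSO wells with substrate and 100% = DMSO wells lacking glucose-6-phosphate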
# UBC13 polyUb = blocks human UBC13 polyubiquitin chain formation | P61088 | TR-FRET | inhibition, % at 20 µM | 0.47% of 330,000 active; in the data active means inhibition above about 45%, passing the limit was not always enough
# PfG6PD confirm = confirmation of Plasmodium falciparum G6PD inhibitors; shares compounds with PfGluPho inh; recombinant PfGluPho, NADPH-diaphorase-resazurin fluorescence; inhibition, % at 20 µM; 34% of 2,400 active;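 active means inhibition of at least 50% at 20 µM in any single replicate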;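 further: 0% = DMSO with substrate and 100% = DMSO lacking glucose-6-phosphate substrate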
# Diaphorase 10uM = inhibits diaphorase or oxidizes, flagging false PfG6PD hits | shares compounds with PfGluPho inh | diaphorase-coupled resazurin reduction, fluorescence, NADPH 10 uM | inhibition, % at 20 µM | 39% of 820 active | AID 504862;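 active means average inhibition reaching 50% or more with the compound at 20 µM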;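 further: resorufin red fluorescence formed as diaphorase reduces resazurin using NADPH; 0% = DMSO with enzyme and 100% = DMSO without enzyme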
# Diaph ctr 30uM = counter-screen for P. falciparum G6PD inhibitors: diaphorase inhibitors, oxidizers; shares compounds with PfGluPho inh; Diaphorase/resazurin coupled assay, resorufin fluorescence, 30 uM NADPH; inhibition, % at 20 µM; 29% of 820 active; AID 504863;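 active means inhibition averaging 50% or more, tested at 20 µM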;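 further: 0% = DMSO with enzyme and 100% = DMSO wells lacking diaphorase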
# * marks the source's active call; other numbers are inactive results; . = no result shown.
SMILES,M18AAP inhibitor,EBNA-1 inh,Apaf-1 inh,ZTA counter,PfGluPho inh,UBC13 polyUb,PfG6PD confirm,others
COC(=O)NC(=S)Nc1ccc(Oc2ccc(Cl)cc2Cl)c(Cl)c1,-3,-5,8,-10,82*,6,12,
CN(C(=O)c1cccc(NC(=O)Cc2ccc(NC(=O)C3CCCN(C(=O)C4CC4)C3)cc2)c1)C1CCCC1 (stereo unspecified),.,.,.,.,-10,.,.,
Cn1cccc1C(=O)NNC(=O)COc1ccccc1F,-1,6,-4,-7,6,2,.,
C[n+]1cccc2cccc([O-])c21,11,.,.,.,82*,.,9,
Cc1ccc(NC(=O)NC(=O)COc2ccccc2C(N)=O)c(C)c1,.,.,-8,6,-29,-3,.,
COCCN(Cc1nc2ccccc2c(=O)[nH]1)C(=O)COc1c(C)cc(Cl)cc1C,.,.,13,-12,72*,9,35,
OCCCCCNc1ncnc2ccccc12,-11,-9,5,-14,11,3,.,
Cc1ccc(NC(=O)CSc2nc3ncc(Cl)cc3[nH]2)c(C)c1,-2,5,-5,8,-2,-13,.,
C(=Cc1c[nH]c2ccccc12)c1nccc2ccccc12,.,.,.,.,65*,.,4,
COc1ccc2cc(C3=CC(=O)CCC3)ccc2c1,.,.,.,.,79*,.,35,
COc1ccc([N+](=O)[O-])cc1/C=N/NC(=O)CNC(=O)C(c1ccccc1)c1ccccc1,8,10,11,0,139*,4,86*,Diaphorase 10uM=85*;Diaph ctr 30uM=80*
O=C(CSc1nnc(-c2ccncc2)o1)Nc1cc(Cl)ccc1C(=O)O,.,.,-4,.,60*,1,28,
CN1CCc2c(sc(NC(=O)c3ccc4ccccc4c3)c2C(N)=O)C1,6,14,32,-4,.,22,.,
Cc1cc(N/N=C/c2c[nH]c3ccccc23)c2ccccc2n1,3,10,-3,10,9,12,.,
COc1ccc2nc(C)cc(SCC(=O)N/N=C/c3ccccc3)c2c1,18,4,-1,12,59,30,11,
S=c1nc[nH]c2c1ncn2-c1ccc(Cl)cc1,.,.,.,.,66*,.,24,
COc1cccc(NC(=O)COC(=O)c2ccccc2SCC(=O)N2CCCC2)c1,.,5,13,10,-8,-7,.,
CN(CC(=O)Nc1cccc(F)c1)C(=O)C1CC(=O)N(Cc2ccccc2)C1 (stereo unspecified),-2,2,-4,7,21,-1,.,
CCOc1cc(/C=N/N=C/c2ccc(O)c(OCC)c2)ccc1O,-1,-1,2,-8,-2,-2,.,
S=C(NCc1ccco1)NCc1ccco1,.,.,.,.,79*,.,39,
Cc1nc2ccc(NC(=O)c3ccccc3)cc2s1,-3,16,-2,-1,-1,0,.,
COC(=O)C1=C(C(=O)OC)SC2(S1)C(C(=O)OC)=C(C(=O)OC)SC1=C2c2cc(C)ccc2NC1(C)C,29*,-1,23,-2,72*,-5,26,
O=C(Nc1nc(-c2ccccc2)cs1)c1cccnc1,2,6,5,-3,-1,-9,.,
O=c1c(Br)ccc(Br)cc1Br,.,.,.,.,66*,.,45,
CN1CCN(C(=S)c2ccc([N+](=O)[O-])cc2)CC1,13,-25,10,-8,61*,-8,55*,Diaphorase 10uM=-18;Diaph ctr 30uM=-25
SMILES,M18AAP inhibitor,EBNA-1 inh,Apaf-1 inh,ZTA counter,PfGluPho inh,UBC13 polyUb,PfG6PD confirm,others
Cc1cc(=O)c2c(o1)C(=O)c1occc1C2=O,.,.,.,.,86*,.,53*,Diaphorase 10uM=65*;Diaph ctr 30uM=62*
Cc1ccc(NC(=O)COC(=O)Cc2ccsc2)cc1S(=O)(=O)N1CCOCC1,4,9,-2,7,-2,11,.,
Cc1cc(C)nc(SCC(=O)NNC(=O)c2ccccc2C)n1,1,4,4,-10,-11,-4,.,
NC(=O)c1c(NC(=O)CCCn2cnc([N+](=O)[O-])n2)sc2c1CCCC2,18,-16,-90,-4,76*,6,42,
O=[N+]([O-])c1ccc(Cl)c(S(=O)(=O)NC2=NCCC2)c1,.,.,3,.,-9,-8,.,
Cc1c(/C=N/O)c2ccccn2c1C(=O)c1ccc(F)cc1,7,-19,8,-10,76*,-4,42,
CN(Cc1ccco1)S(=O)(=O)c1nnc(NC(=O)c2ccc(F)cc2)s1,-24,4,11,3,98*,-4,83*,Diaphorase 10uM=72*;Diaph ctr 30uM=55*
CCC(C)(C)c1nnc(NC(=O)c2cccc([N+](=O)[O-])c2)s1,-10,-12,3,0,116*,-9,88*,Diaphorase 10uM=93*;Diaph ctr 30uM=64*
COC(=O)[C@H](C)NC(=O)c1cc2c(cn1)[nH]c1ccccc12,21,-5,-1,7,90*,11,55*,Diaphorase 10uM=23;Diaph ctr 30uM=1
CCOc1ccc(C(=S)NC2CCCCC2)cc1OC,24,-3,6,-1,62*,-1,14,
Cc1ccc(/C=N/NC(=O)CSc2nc3ccccc3n2C)s1,3,4,14,6,117*,-10,87*,Diaphorase 10uM=93*;Diaph ctr 30uM=79*
c1ccc(N2CCN(c3ncccn3)CC2)cc1,-3,-1,-7,18,-1,3,.,
CCN(CC)S(=O)(=O)c1cc(NC(=O)C(C)N2CCN(Cc3ccc4c(c3)OCO4)CC2)ccc1C (stereo unspecified),2,10,3,-12,-13,-10,.,
CCc1nn(CC(=O)NCCc2ccc(OC)cc2OC)c(=O)c2cc3occc3n12,1,3,-7,8,15,5,.,
Cc1ccc(C(=O)OCC(=O)Nc2ccc(N3CCOCC3)cc2)cc1,.,.,4,.,-1,-4,.,
Cc1ccc(C)c(S(=O)(=O)Nc2ccc3sc(C)nc3c2)c1,4,5,19,2,38,-6,.,
Cc1ccc(-c2c(C(=O)N/N=C/c3cccc(Cl)c3)nnn2-c2nonc2N)cc1,3,6,11,-2,145*,-1,110*,Diaphorase 10uM=99*;Diaph ctr 30uM=84*
N#CC1(Nc2ccc([N+](=O)[O-])cc2)CCCC1,.,.,.,.,11,.,.,
Oc1ccccc1-c1csc(-c2ccccc2)n1,-8,-3,16,-10,12,1,.,
O=[N+]([O-])c1cccc(NC(=S)NCc2ccncc2)c1,7,-16,-3,-13,79*,4,5,
